This passage reports Activity, dose excreted and Stability results from ChEMBL document CHEMBL1800010, “Design, synthesis, and pharmacological activity of nonallergenic pyrazolone-type antipyretic analgesics” (J Med Chem, 2010).

The subject of data set [1] is Rattus norvegicus. The experiment in a line: Antinociceptive activity in rat assessed as suppression of carrageenan-induced nociception in right hind paw at 2 mg/kg, po measured after 1 hr. Type of data set: functional, organism-based. Details: dose 2 mg/kg. Summed up: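 Rat Randall-Selitto paw pressure test. Hyperalgesia induced by intraplantar injection of 0.1 mL carrageenin (10 mg/mL) into the right hindpaw. Drug given orally immediately after. Pressure applied at 16 g/s with a 250 g cutoff; threshold taken at squeaking/struggling. Baseline is the mean of the last four stable readings. Expressed as % of control threshold; mean ± SEM, n=4 rats.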

Data set [2] has as its system Rattus norvegicus. The experiment in a line: Antipyretic activity against IL-1beta-induced hyperthermia in rat assessed as change in rectal temperature at 100 mg/kg, po measured after 2 hrs.
Data set [3] deals with Liver microsomes. The experiment in a line: Metabolic stability in rat liver microsomes assessed as norantipyrine formation per mg of protein after 20 mins by HPLC analysis. Type of data set: ADME, Microsome. A digest of the protocol:
(§1)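 Rat liver microsomes prepared by 9000g then 105000g centrifugation in 1.15% KCl, protein by Lowry. Incubation: 2 μmol substrate, 10 μmol NADPH, Na2S2O5 and microsomes (2-2.5 mg protein) in 2 mL 0.1 M K/Na phosphate, pH 7.4, 37 °C, 20 min. Stopped with TCA. Metabolites measured by C18 HPLC at 254 nm against authentic standards.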

For data set [4], the species on record is Rattus norvegicus. The experiment in a line: Antipyretic activity against IL-1beta-induced hyperthermia in rat assessed as change in rectal temperature measured after 2 hrs. Type of data set: functional, organism-based. A digest of the protocol:
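Rats fitted with a guide cannula into the lateral ventricle. Fever induced by icv IL-1β (200 units/rat) in PBS pH 7.5. Compound given orally immediately after IL-1β at 10-100 mg/kg. Rectal temperature read by thermoelectric probe at 7 cm depth, after 3 days of adaptation, at 2 h intervals. ΔT_rec = T − T₀. Mean ± SEM, four rats.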

Another data set is filed under the species Cavia porcellus. The experiment in a line: Antigenicity in guinea pig assessed as erythema in abdomen id measured after 24 hrs by skin reaction assay. The conditions noted are these: in vivo, other.
The subject of data set [5] is Rattus norvegicus. The experiment in a line: Antinociceptive activity in rat assessed as suppression of carrageenan-induced nociception in right hind paw at 100 mg/kg, po measured after 1 hr. Further details: dose 100 mg/kg. It counts as functional, organism-based. A digest of the protocol: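 Randall–Selitto paw pressure test in rats. Hyperalgesia induced by intraplantar injection of 0.1 mL carrageenin (10 mg/mL) into the right hindpaw, with oral dosing immediately afterward. Pressure rose at 16 g/s to squeak or struggle, cutoff 250 g. Baseline was the mean of the last four stable of 6-8 readings. Results given as % of baseline threshold, mean ± SEM, n=4.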

For data set [6], the system named is Rattus norvegicus. The data set can be described thus: Drug excretion in rat urine assessed as norantipyrine formation at 100 mg/kg, po measured after 24 hrs by HPLC analysis. The conditions noted are these: in vivo. Type of data set: ADME, organism-based. Details: dose 100 mg/kg, route oral. A digest of the protocol: (§2)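 Single oral dose of 100 mg/kg to rats, with urine collected for 24 h. 1 mL urine was incubated with β-glucuronidase/sulphatase and Na2S2O5 in 0.1 M acetate, pH 4.5, at 37 °C for 24 h. Phenacetin internal standard added, then chloroform/methanol 9:1 extraction. Analyzed by C18 HPLC (acetate pH 6.6/acetonitrile 85:15, 254 nm) against authentic standards. Mean ± SEM, n=4.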

Data set [7] relates to Rattus norvegicus. The data set can be described thus: Drug excretion in rat urine assessed as hydroxymethylpyrine formation at 100 mg/kg, po measured after 24 hrs by HPLC analysis. As to conditions: in vivo. Further details: dose 100 mg/kg, route oral. Type of data set: ADME, organism-based. A digest of the protocol:
as §2

For data set [8], the system named is Rattus norvegicus. The experiment in a line: Drug excretion in rat urine assessed as norantipyrine formation at 100 mg/kg, po measured after 24 hrs by HPLC analysis. As to conditions: in vivo, BLD = below limit of detection.
Data set [9] has as its system Rattus norvegicus. The data set can be described thus: Antipyretic activity against IL-1beta-induced hyperthermia in rat assessed as change in rectal temperature at 50 mg/kg, po measured after 2 hrs.
Data set [10] deals with Liver microsomes. The data set can be described thus: Metabolic stability in rat liver microsomes assessed as hydroxymethylpyrine formation per mg of protein after 20 mins by HPLC analysis. It counts as ADME, Microsome. Summed up:
as §1
On the technique in general: Microsomes from liver hold many membrane-bound enzymes, among them those of drug oxidation.

Data set [11] has as its system Rattus norvegicus. The data set can be described thus: Drug excretion in rat urine assessed as hydroxyantipyrine formation at 100 mg/kg, po measured after 24 hrs by HPLC analysis. It counts as ADME, organism-based. Further details: dose 100 mg/kg, route oral. The conditions noted are these: in vivo. A digest of the protocol: as §2
Data set [12] can be described thus: Drug excretion in rat urine at 100 mg/kg, po measured after 24 hrs by HPLC analysis. Type of data set: ADME, organism-based. Further details: dose 100 mg/kg, route oral. The conditions noted are these: read-out: Activity. A digest of the protocol: as §2
Data set [13] deals with Liver microsomes. The experiment in a line: Metabolic stability in rat liver microsomes assessed as increase in […] products after 20 mins by HPLC analysis. Type of data set: ADME, Microsome. Summed up: as §1
Data set [14] has as its system Liver microsomes. The data set can be described thus: Metabolic stability in rat liver microsomes assessed as hydroxyantipyrine formation per mg of protein after 20 mins by HPLC analysis. Type of data set: ADME, Microsome. A digest of the protocol:
as §1

SMILES strings stand for the structures. Calls of active or inactive are those of the source.

Take `COc1ccc2c(c1)c(CC(=O)O)c(C)n2C(=O)c1ccc(Cl)cc1`: the outcome in the data set on Rattus norvegicus [1] was Active.
Regarding `Cc1cccc(Nc2ccccc2C(=O)O)c1C`, in the data set on Rattus norvegicus [2], the result was Active.
As for `Cc1cc(=O)n(-c2ccccc2)n1-c1ccccc1`, the Activity is less than 0.1 nmol in the data set with Liver microsomes [3]; “Dose-dependent effect” in the data set filed under Rattus norvegicus [4]; “Non-toxic” in the data set listed under Cavia porcellus; “BLD” in the data set with Rattus norvegicus [6] (BLD = below limit of detection); “BLD” with Rattus norvegicus [7] (BLD = below limit of detection); “BLD” with Rattus norvegicus [8]. Further, the outcome in the data set with Rattus norvegicus [5] and with Rattus norvegicus [9] was Active.
With `Cc1cc(=O)n(-c2ccccc2)n1C(C)(C)C`, the Activity was less than 0.1 nmol in the data set on Liver microsomes [3]; “Dose-dependent effect” in the data set listed under Rattus norvegicus [4]; “Non-toxic” in the data set listed under Cavia porcellus; “BLD” in the data set on Rattus norvegicus [6] (BLD = below limit of detection); “BLD” with Rattus norvegicus [7] (BLD = below limit of detection); “BLD” in the data set on Rattus norvegicus [8]. The outcome in the data set with Rattus norvegicus [5] and in the data set with Rattus norvegicus [9] was Active.
Regarding `Cc1cc(=O)n(-c2ccccc2)n1C` [ANTIPYRINE], the Activity is 27 nmol in the data set on Liver microsomes [3]; 40 nmol in the data set on Liver microsomes [10]; 2% in the data set on Rattus norvegicus [11]; “Toxic” in the data set filed under Cavia porcellus; 2% in the data set on Rattus norvegicus [6]; 2% in the data set with Rattus norvegicus [7]. In addition, the Activity in the data set on Liver microsomes [14] came out at 40 nmol. Moreover, the dose excreted at 24 h in data set [12] came to 2%. Further, the result in the data set with Rattus norvegicus [5] and with Rattus norvegicus [2] was Active. Besides, the Stability entry in the data set with Liver microsomes [13] is on record as “Unstable”.
Consider `Cc1cc(=O)n(-c2ccccc2)n1CC(F)(F)F`, for which the Activity in the data set on Liver microsomes [3] was less than 0.1 nmol; in the data set listed under Rattus norvegicus [4] it was “Dose-dependent effect”; in the data set filed under Cavia porcellus, “Non-toxic”; with Rattus norvegicus [6] (BLD = below limit of detection), “BLD”; in the data set on Rattus norvegicus [7] (BLD = below limit of detection), “BLD”; in the data set on Rattus norvegicus [8] it was “BLD”. The result with Rattus norvegicus [5] and in the data set with Rattus norvegicus [9] was Active.
